High-throughput results from PubChem.
The full list was thinned out, with hits kept by preference.
B2AR ag – human beta-2 adrenergic receptor agonism by FAP; P07550; Am2.2-beta2AR cells, FAP receptor internalization, flow cytometry; response, % (no concentration beside the values); hit rate 0.43% among 340,000;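 active = response above a set limit, near 3 SD of response in nonfluorescent compounds, cut at about 42% in these data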
CHOP UPR activ – apoptotic UPR (CHOP) activation. CHO-CHOP luciferase reporter, luminescence; percent of tunicamycin response over DMSO baseline. activation, % at 10 µM. hit rate 0.34% among 330,000. AID 449763;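 active = at 10 µM dose, activation of 40% or more, normalized to positive control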;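 also: 100% = tunicamycin at 10 µg/mL and 0% = DMSO alone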
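assay system = CHO CHOP reporter cells | amount = 500 CHO-CHOP cells per well | buffer or medium = F12 with 10% FBS | incubation = 16-18 h cell attachment, then 6 h compound exposure, 37 °C | detection = luminescence read with Steady-Glo | read-out = percent activation relative to tunicamycin control | controls = tunicamycin high control, DMSO low control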
CHOP inh – CHOP inhibition in unfolded protein response | CHO-K1 CHOP-promoter luciferase, tunicamycin-induced, 15-18 h | inhibition, % at 10 µM | hit rate 3.8% among 220,000 | AID 2732;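 active = compounds that reduced the stress-induced luciferase reporter signal by more than about 70% of percent inhibition, limit read from the data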;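 also: 0% = tunicamycin plus vehicle and 100% = wells without tunicamycin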
XBP1 UPR activ – activators of adaptive arm of unfolded protein response (XBP1) | CHO-XBP1 luciferase reporter, IRE1-XBP1 UPR activation, luminescence; percent of tunicamycin response, DMSO as zero | activation, % at 20 µM | hit rate 0.33% among 330,000;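 active = versus positive control, 20 µM dose yields 30% or more activation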;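 also: 100% = tunicamycin at 10 µg/mL and 0% = DMSO only wells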
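Test system: CHO-XBP1 luciferase reporter cells | Buffer or medium: Serum-containing F12 medium, 10% FBS | Schedule: 6 h compound exposure at 37 °C, 5% CO2 | Detection: Steady-Glo luciferase glow luminescence, 10 min after reagent addition | Read-out basis: Activation, % of tunicamycin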
VLA-4 inh – inhibition in a human VLA-4 binding assay | VLA-4 expressing cells, ligand binding flow cytometry | hit rate 0.2% among 330,000 | inhibition, % (about 7 µM as worked out from the volumes in the protocol); in the data active = inhibition above about 50%
Target sequence (P13612 whole entry, looked up): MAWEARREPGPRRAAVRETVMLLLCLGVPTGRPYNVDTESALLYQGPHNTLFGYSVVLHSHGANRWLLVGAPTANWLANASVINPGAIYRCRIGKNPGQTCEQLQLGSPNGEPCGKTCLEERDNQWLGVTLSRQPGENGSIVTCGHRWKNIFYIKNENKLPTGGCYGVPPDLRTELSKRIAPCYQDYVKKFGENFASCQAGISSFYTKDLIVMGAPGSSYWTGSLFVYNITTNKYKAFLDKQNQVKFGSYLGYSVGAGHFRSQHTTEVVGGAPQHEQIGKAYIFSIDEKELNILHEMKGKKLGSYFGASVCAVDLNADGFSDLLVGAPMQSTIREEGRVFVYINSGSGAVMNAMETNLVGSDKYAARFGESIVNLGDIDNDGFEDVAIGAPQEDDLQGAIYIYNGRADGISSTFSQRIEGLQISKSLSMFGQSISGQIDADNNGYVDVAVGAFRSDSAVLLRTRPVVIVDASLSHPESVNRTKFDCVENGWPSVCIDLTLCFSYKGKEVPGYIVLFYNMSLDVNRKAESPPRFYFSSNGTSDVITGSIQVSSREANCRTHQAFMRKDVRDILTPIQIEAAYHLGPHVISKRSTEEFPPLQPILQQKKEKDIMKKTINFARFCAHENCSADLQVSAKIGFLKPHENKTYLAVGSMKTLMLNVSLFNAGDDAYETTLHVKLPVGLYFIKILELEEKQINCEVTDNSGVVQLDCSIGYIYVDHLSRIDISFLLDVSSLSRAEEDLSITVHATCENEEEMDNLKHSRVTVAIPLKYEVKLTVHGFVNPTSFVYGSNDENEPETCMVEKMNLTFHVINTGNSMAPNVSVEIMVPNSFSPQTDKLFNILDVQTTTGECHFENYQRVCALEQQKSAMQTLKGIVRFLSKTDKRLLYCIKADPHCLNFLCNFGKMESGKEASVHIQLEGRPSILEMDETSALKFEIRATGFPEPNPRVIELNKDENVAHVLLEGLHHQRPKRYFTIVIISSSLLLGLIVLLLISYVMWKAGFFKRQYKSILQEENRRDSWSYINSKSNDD
Active calls of the source: *; x = no result given.

SMILES	B2AR ag	CHOP UPR activ	CHOP inh	XBP1 UPR activ	VLA-4 inh
C1=C(CCNc2ncnc3c2[nH]c2ccccc23)CCCC1	14.3	x	79.8*	x	-0.1
CCOc1ccccc1N1CC(C(=O)NC2CCCCCC2)CC1=O (centres undefined)	4.8	0.5	x	0.3	-16.0
CC(C(=O)NC1=NCCS1)N1C(=O)C2CC=CCC2C1=O (centres undefined)	9.2	2.2	82.6*	1.7	3.4
COc1ccccc1Nc1nc(-c2sc(NC(=O)c3ccccc3)nc2C)cs1	8.4	-0.4	35.6	-0.2	7.2
CC(=O)Nc1cccc(C(=O)/C=C/c2ccc(/C=C/C(=O)c3cccc(NC(C)=O)c3)cc2)c1	x	83.0*	35.3	14.8	31.2
O=C(COc1ccc(Cl)cc1)NCCSCc1cccc(Cl)c1	-6.8	-2.2	83.3*	0.3	15.4
Cc1ccc2[nH]c(C)c(CCNC(=O)c3cc4cc([N+](=O)[O-])ccc4oc3=O)c2c1	3.4	-2.6	88.6*	3.9	4.7
O=C(COC(=O)CCc1c[nH]c2ccccc12)Nc1ccccc1C(F)(F)F	-2.4	-2.1	x	-0.8	9.2
Cn1c(/C=N/NC(=O)c2ccccc2Br)nc2ccccc21	-10.4	-2.5	83.9*	-2.8	0.8
Cc1ccc2nc(Cl)c(/C=N/NC(=O)[C@H]3C[C@@H]3c3ccccc3)cc2c1	-5.5	0.7	73.6*	2.9	9.9
O=C(N/N=C/c1cc2c(cc1Br)OCO2)c1ccccn1	0.0	5.7	-21.0	-3.3	6.1
CC(C)(C)C1CCC(=NNc2ccc(S(N)(=O)=O)cc2[N+](=O)[O-])CC1 (centres undefined)	-6.9	2.6	83.5*	0.2	3.7
COc1ccc(CCNC(=O)c2cc(-c3cc(Cl)cc(Cl)c3)oc2C)cc1	10.3	-0.8	70.5*	-0.2	8.0
O=C(/C=C/c1cccc([N+](=O)[O-])c1)NCCSCc1ccc(Cl)cc1Cl	-6.5	-2.0	29.1	-3.4	-1.5
Cc1ccc(-c2nc(-c3ccccn3)no2)cc1Cl	-7.6	-8.5	82.7*	-7.8	-1.9
Cn1c(C(=O)N2CCN(c3cccc(C(F)(F)F)c3)CC2)cc2sccc21	-0.3	0.4	72.4*	-0.9	-5.1
COc1ccc(NC(=O)c2cc([N+](=O)[O-])ccc2O)cc1	9.5	-9.1	75.0*	-11.9	2.9
CC(C)(C)C1CCC2(CC1)CC(=O)c1ccccc1O2 (centres undefined)	-1.6	0.3	74.0*	-0.8	9.1
Cc1cc2c(SCC(=O)Nc3cccc(O)c3)ncnc2s1	-62.6	x	x	x	x
CCOc1ccccc1NC(=O)CCC(=O)Nc1ccccc1OCC	-2.7	-2.4	15.8	0.7	-5.1
N#Cc1cc2c(nc1SC1CC(=O)N(c3ccccc3)C1=O)CCC2 (centres undefined)	-9.6	x	83.6*	x	7.7
CCCCc1ccc(NC(=O)CSC2=NN3CCCC(=O)N=C3S2)cc1	71.5*	3.2	x	-0.3	-7.5
CC12CCC(c3nnc(SCc4ccc(Cl)cc4)nc31)C2(C)C (centres undefined)	3.0	-0.9	74.5*	-1.2	6.2
CCOc1cc(S(=O)(=O)NCCCN2CCOCC2)ccc1F	0.2	2.3	x	-3.9	-6.0
O=C(NC1CCCCCC1)c1cc2n(n1)C(C(F)(F)F)CC(c1ccco1)N2 (centres undefined)	2.6	-3.2	74.1*	-2.2	-2.2
SMILES	B2AR ag	CHOP UPR activ	CHOP inh	XBP1 UPR activ	VLA-4 inh
COc1ccccc1Cn1c(=O)oc2ccc(C)cc21	-1.0	3.5	x	-3.1	-5.0
COc1ccc(Cn2c(CO)cnc2SCC(=O)Nc2cccc(NC(C)=O)c2)cc1	-11.4	1.6	x	-1.2	0.3
Cc1cc(C)c(NC(=O)COC(=O)c2ccncc2)c(C)c1	0.0	0.3	x	-2.8	-16.4
Oc1ccc(C[C@@H]2CNC(=S)N2CCc2cc(C(F)(F)F)cc(C(F)(F)F)c2)cc1	-9.8	-0.1	80.3*	-1.2	0.1
C=CC#CC[N+]1(CC#Cc2ccccc2)CCOCC1	72.0*	x	32.8	x	x
COc1cccc(-c2csc(N3CCN(C(=S)Nc4ccc(Cl)cc4)CC3)n2)c1	-3.4	0.6	71.2*	-1.3	16.4
Cc1cccc(NC(=O)c2ccc3nc(N4CCOCC4)sc3c2)c1C	4.4	0.3	x	-1.8	2.8
CN(C)c1nc(C=C(C#N)C#N)c(Cl)n1-c1ccc(F)cc1	52.4*	x	95.7*	x	x
